# Test results as given in ChEMBL document CHEMBL1817631, “Synthesis and characterization of tritylthioethanamine derivatives with potent KSP inhibitory activity” (Bioorg Med Chem, 2011).
# Active and inactive are the calls of the source. The rule behind the calls is not given here.
# How the values were obtained:
# LOX IMVI = test: Growth inhibition of human LOXIMVI cells; type: functional
# SNB-75 = test: Growth inhibition of human SNB75 cells; type: functional
# TK-10 = test: Growth inhibition of human TK10 cells; type: functional
# SNB-19 = test: Growth inhibition of human SNB19 cells; type: functional
# ACHN = test: Growth inhibition of human ACHN cells; type: functional
# UACC-62 = test: Growth inhibition of human UACC62 cells; type: functional
# UO-31 = test: Growth inhibition of human UO31 cells; type: functional
# SK-MEL-28 = test: Growth inhibition of human SK-MEL-28 cells; type: functional
# SF-539 = test: Growth inhibition of human SF539 cells; type: functional
# HCT-15 = test: Growth inhibition of human HCT15 cells; type: functional
# SK-MEL-5 = test: Growth inhibition of human SK-MEL-5 cells; type: functional
# HL-60(TB) = test: Growth inhibition of human HL-60(TB) cells; type: functional
# [1] = Growth inhibition of human […] cells; type: functional
# NCI-H322M = test: Growth inhibition of human NCI-H322M cells; type: functional
# OVCAR-5 = test: Growth inhibition of human OVCAR5 cells; type: functional
# HT-29 = test: Growth inhibition of human HT-29 cells; type: functional
# SW-620 = test: Growth inhibition of human SW620 cells; type: functional
# HCC 2998 = test: Growth inhibition of human HCC2998 cells; type: functional
# SN12C = test: Growth inhibition of human SN12C cells; type: functional
# M14 = test: Growth inhibition of human M14 cells; type: functional
# [2] = biological target: T1, Kinesin-like protein Klp61F (Drosophila melanogaster) (UniProt P46863); test: Inhibition of Drosophila melanogaster Klp61F in S2 cells at 100 uM up to 7 hrs by immunofluorescence analysis; type: cell-based
# T1 sequence (whole entry): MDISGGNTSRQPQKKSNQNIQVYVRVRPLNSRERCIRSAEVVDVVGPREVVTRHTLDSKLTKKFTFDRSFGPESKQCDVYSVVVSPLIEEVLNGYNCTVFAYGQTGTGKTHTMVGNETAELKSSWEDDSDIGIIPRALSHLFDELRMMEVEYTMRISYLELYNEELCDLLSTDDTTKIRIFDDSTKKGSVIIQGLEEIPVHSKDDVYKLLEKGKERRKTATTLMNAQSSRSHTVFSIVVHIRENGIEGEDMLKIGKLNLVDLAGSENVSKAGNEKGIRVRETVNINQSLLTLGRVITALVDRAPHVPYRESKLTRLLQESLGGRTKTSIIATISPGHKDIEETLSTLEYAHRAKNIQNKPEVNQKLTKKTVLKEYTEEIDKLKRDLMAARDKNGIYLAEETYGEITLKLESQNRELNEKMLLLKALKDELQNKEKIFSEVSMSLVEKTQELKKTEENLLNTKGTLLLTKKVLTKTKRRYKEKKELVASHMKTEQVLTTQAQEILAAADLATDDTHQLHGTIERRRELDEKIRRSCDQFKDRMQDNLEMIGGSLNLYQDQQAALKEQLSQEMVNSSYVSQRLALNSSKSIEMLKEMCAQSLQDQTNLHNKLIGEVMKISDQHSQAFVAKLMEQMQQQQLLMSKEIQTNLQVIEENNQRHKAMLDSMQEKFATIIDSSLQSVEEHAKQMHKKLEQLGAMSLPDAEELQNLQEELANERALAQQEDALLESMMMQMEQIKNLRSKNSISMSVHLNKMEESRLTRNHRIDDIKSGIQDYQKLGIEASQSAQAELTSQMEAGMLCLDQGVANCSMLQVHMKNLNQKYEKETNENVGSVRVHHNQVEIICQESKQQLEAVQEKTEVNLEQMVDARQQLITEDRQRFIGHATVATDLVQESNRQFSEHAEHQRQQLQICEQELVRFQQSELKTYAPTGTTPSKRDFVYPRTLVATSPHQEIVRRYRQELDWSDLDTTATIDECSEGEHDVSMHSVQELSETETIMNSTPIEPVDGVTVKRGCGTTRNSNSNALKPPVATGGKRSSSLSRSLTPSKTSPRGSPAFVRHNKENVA
# Procedure, shortened: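 Drosophila S2 cells were exposed to compound over a three-log concentration range up to 100 μM, with treatments extending up to 7 h. Bipolar spindle formation was scored by immunofluorescence.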
# CAKI-1 = test: Growth inhibition of human Caki1 cells; type: functional
# HOP-62 = test: Growth inhibition of human HOP62 cells; type: functional
# MOLT-4 = test: Growth inhibition of human MOLT4 cells; type: functional
# UACC-257 = test: Growth inhibition of human UACC257 cells; type: functional
# OVCAR-4 = test: Growth inhibition of human OVCAR4 cells; type: functional
# SF-295 = test: Growth inhibition of human SF295 cells; type: functional
# 786-0 = test: Growth inhibition of human 786-0 cells; type: functional
# HeLa [3] = test: Inhibition of bipolar spindle formation in human HeLa cells at 1 uM; type: functional, cell-based
# Procedure, shortened: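 HeLa cells were grown in MEM with Earle's BSS, 10% FBS, sodium bicarbonate and pyruvate at 37°C in 5% CO2. They were exposed to compound in DMSO for 4 h, with 0.1% DMSO as carrier control. Cells were fixed in −20°C methanol and immunostained for tubulin, with DNA counterstained. Bipolar spindle formation was scored in 100 mitotic cells per condition.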
# Malme-3M = test: Growth inhibition of human MALME-3M cells; type: functional
# SK-MEL-2 = test: Growth inhibition of human SK-MEL-2 cells; type: functional
# NCI-H522 = test: Growth inhibition of human NCI-H522 cells; type: functional
# COLO 205 = test: Growth inhibition of human COLO205 cells; type: functional
# [4] = biological target: Centromere-associated protein E (Homo sapiens) (UniProt Q02224); test: Inhibition of CENP-E
# Sequence of Centromere-associated protein E (Homo sapiens) (Q02224 whole entry, the tested form may be a part): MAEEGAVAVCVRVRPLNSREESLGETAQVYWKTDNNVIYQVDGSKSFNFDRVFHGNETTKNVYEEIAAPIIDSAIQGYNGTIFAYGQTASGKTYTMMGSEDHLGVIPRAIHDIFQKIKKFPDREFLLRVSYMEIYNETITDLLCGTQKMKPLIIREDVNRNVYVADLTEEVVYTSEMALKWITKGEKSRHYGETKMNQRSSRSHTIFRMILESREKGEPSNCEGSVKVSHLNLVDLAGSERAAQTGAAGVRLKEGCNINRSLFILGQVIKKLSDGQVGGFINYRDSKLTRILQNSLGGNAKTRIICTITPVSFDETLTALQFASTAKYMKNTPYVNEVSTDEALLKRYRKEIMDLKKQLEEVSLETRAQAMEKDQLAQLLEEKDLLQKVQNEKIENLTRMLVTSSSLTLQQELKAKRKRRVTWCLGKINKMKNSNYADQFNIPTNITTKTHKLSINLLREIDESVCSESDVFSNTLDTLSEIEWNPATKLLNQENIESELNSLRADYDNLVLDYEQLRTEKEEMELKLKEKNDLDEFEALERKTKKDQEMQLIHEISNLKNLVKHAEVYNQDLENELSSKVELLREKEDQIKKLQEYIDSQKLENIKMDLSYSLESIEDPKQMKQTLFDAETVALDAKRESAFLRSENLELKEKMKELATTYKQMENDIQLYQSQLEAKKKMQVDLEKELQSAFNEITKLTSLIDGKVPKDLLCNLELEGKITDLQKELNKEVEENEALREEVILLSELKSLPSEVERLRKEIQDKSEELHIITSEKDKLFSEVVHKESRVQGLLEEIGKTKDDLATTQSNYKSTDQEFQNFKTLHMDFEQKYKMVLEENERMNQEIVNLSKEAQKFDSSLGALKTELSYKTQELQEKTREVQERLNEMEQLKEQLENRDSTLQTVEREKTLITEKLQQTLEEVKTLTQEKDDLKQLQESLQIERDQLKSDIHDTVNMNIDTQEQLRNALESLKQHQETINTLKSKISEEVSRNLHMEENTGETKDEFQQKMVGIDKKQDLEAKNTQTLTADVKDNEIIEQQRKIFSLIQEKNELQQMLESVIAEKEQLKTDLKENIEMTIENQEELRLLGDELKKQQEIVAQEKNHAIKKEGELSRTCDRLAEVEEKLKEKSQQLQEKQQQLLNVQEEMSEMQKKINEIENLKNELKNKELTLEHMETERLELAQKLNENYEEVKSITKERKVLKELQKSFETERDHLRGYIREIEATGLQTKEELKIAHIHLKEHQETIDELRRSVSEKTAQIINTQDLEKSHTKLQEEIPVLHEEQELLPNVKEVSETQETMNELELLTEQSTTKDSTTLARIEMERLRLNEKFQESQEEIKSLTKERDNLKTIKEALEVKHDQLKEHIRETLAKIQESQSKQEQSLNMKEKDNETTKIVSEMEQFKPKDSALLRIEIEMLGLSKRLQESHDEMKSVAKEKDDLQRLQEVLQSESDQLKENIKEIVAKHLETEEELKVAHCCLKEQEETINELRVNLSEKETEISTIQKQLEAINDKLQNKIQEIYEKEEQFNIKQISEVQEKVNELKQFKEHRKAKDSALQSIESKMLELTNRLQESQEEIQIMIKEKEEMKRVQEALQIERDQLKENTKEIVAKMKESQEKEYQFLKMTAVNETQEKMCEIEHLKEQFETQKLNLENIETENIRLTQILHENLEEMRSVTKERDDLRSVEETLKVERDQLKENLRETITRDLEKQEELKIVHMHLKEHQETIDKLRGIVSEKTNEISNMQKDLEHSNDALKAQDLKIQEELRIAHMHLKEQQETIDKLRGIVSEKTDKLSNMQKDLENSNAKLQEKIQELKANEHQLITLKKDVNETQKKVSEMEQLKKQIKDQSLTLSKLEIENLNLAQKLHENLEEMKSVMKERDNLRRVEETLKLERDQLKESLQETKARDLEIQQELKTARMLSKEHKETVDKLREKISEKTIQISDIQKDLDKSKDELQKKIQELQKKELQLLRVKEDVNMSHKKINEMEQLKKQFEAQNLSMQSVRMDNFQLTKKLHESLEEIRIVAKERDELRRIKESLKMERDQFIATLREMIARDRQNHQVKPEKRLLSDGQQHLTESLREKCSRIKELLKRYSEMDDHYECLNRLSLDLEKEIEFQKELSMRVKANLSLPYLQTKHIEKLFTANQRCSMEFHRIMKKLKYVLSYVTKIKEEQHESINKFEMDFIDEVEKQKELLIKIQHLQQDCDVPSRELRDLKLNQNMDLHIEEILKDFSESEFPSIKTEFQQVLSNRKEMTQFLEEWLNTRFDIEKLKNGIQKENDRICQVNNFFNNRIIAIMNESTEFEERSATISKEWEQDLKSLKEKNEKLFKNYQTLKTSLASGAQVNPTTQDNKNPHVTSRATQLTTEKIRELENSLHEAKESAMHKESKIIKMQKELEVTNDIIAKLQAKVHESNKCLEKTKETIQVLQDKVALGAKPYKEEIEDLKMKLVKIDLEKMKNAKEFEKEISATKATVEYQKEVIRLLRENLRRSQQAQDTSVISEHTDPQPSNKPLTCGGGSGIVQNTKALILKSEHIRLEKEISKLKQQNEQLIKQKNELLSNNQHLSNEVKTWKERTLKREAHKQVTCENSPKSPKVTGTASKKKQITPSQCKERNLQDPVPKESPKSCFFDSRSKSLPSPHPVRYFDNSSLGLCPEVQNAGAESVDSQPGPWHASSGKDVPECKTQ
# Procedure, shortened: (§1)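 Microtubule-activated ATPase end-point assay with kinesin motor domain at 0.08 μg/μl final. Reactions were started with 2 mM ATP, run 5 min at room temperature, and stopped with CytoPhos. After 10 min more, absorbance was read at 650 nm. Compounds were tested at 0.25–10 μM against a 0.1% DMSO control, in triplicate. IC50 came from four-parameter non-linear regression.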
# [5] = biological target: Kinesin-like protein KIF2C (Homo sapiens) (UniProt Q99661); test: Inhibition of MACK; procedure, shortened: as §1
# Sequence of Kinesin-like protein KIF2C (Homo sapiens) (Q99661 whole entry): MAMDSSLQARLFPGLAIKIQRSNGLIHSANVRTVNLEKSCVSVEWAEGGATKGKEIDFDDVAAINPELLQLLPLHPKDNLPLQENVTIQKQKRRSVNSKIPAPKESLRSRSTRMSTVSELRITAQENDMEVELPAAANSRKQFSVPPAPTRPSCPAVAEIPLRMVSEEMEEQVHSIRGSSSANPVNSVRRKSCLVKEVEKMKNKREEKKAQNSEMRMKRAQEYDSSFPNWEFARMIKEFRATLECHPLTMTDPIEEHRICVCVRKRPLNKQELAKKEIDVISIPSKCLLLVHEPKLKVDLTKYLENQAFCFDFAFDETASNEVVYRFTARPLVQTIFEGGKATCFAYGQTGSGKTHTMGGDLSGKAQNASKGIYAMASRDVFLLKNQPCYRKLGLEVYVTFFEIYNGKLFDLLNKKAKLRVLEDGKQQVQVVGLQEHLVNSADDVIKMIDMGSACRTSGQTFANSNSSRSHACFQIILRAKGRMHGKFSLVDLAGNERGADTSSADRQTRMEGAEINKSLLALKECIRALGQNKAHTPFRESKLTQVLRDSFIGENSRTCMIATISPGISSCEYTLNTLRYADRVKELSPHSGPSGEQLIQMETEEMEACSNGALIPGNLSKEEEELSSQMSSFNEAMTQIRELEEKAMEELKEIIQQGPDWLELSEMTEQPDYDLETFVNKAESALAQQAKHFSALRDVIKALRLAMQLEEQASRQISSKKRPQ
# OVCAR-3 = test: Growth inhibition of human OVCAR3 cells; type: functional
# NCI-H226 = test: Growth inhibition of human NCI-H226 cells; type: functional
# EKVX = test: Growth inhibition of human EKVX cells; type: functional
# [6] = Inhibition of bipolar spindle formation in Strongylocentrotus purpuratus eggs; type: functional, Egg
# Procedure, shortened: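 S. purpuratus eggs (gametes released with 0.5M KCl) were fertilized in artificial seawater with 2 mM 3-amino triazole and stripped of envelopes 20 min post-fertilization. They were then cultured with 0.1% DMSO or inhibitor at 100 nM–100 μM, fixed at first mitosis and stained for microtubules and DNA. 100 cells per condition were scored for bipolar spindles to derive EC50.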
# HeLa [7] = test: Effect on interphase microtubule organization in human HeLa cells at 1 uM; type: functional, cell-based
# Procedure, shortened: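 HeLa cells were grown in MEM/Earle's BSS with 10% FBS at 37 °C and 5% CO2, then treated 4 h with 1 μM compound or 0.1% DMSO carrier. Cells were fixed in 100% MeOH at −20 °C and blocked in PBS-5% BSA. They were stained overnight at 4 °C with mouse anti-tubulin and for DNA, then imaged by epifluorescence with structured illumination.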
# HeLa [8] = test: Induction of KSP depletion in human HeLa cells after 4 hrs by immunofluorescence analysis; type: functional, cell-based
# Procedure, shortened: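 HeLa cells were treated 4 h across a concentration series of compound in DMSO, then fixed in 100% MeOH at −20 °C. They were probed overnight at 4 °C with mouse anti-KSP and rabbit anti-EB1 to mark microtubules, with Alexa Fluor secondaries and DNA counterstain. KSP (green channel) images were taken at equivalent exposure times.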
# HeLa [9] = test: Induction of KSP depletion in human HeLa cells after 4 hrs by immunofluorescence analysis relative to STLC; type: functional
# Procedure, shortened: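 HeLa cells in MEM/Earle's BSS with 10% FBS at 37°C, 5% CO2 were exposed 4 h to DMSO-dissolved compound over a range of doses. They were then fixed in 100% MeOH at −20°C (≥30 min), rehydrated in PBS, blocked in PBS-5% BSA, and stained overnight at 4°C with mouse anti-KSP plus rabbit anti-EB1 (microtubules). DNA was counterstained. Green channel was imaged at equal exposure.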
# CCRF-CEM = test: Growth inhibition of human CCRF-CEM cells; type: functional
# SR = test: Growth inhibition of human SR cells; type: functional
# [10] = biological target: Chromosome-associated kinesin KIF4A (Homo sapiens) (UniProt O95239); test: Inhibition of chromokinesin
# Sequence of Chromosome-associated kinesin KIF4A (Homo sapiens) (O95239 whole entry): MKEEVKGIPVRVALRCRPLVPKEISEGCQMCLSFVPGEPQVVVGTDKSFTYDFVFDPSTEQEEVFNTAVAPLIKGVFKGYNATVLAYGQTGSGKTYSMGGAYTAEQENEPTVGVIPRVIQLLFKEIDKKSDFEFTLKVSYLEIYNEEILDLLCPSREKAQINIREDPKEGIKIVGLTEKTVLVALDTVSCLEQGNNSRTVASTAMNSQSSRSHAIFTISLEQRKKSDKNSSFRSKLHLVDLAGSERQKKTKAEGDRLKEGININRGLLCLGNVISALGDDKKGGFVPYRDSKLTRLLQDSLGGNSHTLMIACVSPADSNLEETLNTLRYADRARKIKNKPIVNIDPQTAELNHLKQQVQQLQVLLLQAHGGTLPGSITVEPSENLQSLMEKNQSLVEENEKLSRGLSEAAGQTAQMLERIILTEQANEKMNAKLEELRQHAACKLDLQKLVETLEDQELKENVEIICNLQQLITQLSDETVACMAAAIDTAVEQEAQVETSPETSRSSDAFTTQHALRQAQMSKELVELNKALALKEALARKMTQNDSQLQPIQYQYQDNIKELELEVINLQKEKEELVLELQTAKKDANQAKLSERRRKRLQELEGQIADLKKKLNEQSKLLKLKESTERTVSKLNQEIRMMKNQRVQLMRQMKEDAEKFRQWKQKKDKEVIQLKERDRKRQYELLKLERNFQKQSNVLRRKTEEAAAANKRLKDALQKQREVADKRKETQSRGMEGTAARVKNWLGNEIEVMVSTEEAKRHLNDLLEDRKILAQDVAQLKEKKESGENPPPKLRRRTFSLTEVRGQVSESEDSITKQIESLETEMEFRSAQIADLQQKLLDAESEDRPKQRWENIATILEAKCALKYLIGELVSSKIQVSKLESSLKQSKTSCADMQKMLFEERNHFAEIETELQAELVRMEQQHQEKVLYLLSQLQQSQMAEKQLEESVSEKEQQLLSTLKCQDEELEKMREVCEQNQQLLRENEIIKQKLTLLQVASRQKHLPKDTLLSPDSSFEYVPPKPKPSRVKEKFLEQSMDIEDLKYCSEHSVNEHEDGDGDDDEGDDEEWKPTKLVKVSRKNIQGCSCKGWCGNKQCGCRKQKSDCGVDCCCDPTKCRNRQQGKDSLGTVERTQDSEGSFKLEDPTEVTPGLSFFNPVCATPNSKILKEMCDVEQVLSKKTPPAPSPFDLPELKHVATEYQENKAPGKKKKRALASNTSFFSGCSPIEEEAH
# SF-268 = test: Growth inhibition of human SF268 cells; type: functional
# SK-OV-3 = test: Growth inhibition of human SKOV3 cells; type: functional
# K562 = test: Growth inhibition of human K562 cells; type: functional
# U-251 = test: Growth inhibition of human U251 cells; type: functional
# KM12 = test: Growth inhibition of human KM12 cells; type: functional
# A549 = test: Growth inhibition of human A549 cells; type: functional
# OVCAR-8 = test: Growth inhibition of human OVCAR8 cells; type: functional
structure (smiles),measurement,setting,value
CCOC(=O)C1=C(C)NC(=S)NC1c1cccc(O)c1 (stereo unspecified) [MONASTROL],GI50,LOX IMVI,79400 nM
same,GI50,SNB-75,39800 nM
same,GI50,TK-10,100000 nM
same,GI50,SNB-19,79400 nM
same,GI50,ACHN,79400 nM
same,GI50,UACC-62,39800 nM
same,GI50,UO-31,100000 nM
same,GI50,SK-MEL-28,79400 nM
same,GI50,SF-539,50100 nM
same,GI50,HCT-15,39800 nM
same,GI50,SK-MEL-5,39800 nM
same,GI50,HL-60(TB),25100 nM
same,GI50,[1],31600 nM
same,GI50,NCI-H322M,39800 nM
same,GI50,OVCAR-5,79400 nM
same,GI50,HT-29,79400 nM
same,GI50,SW-620,39800 nM
same,GI50,HCC 2998,39800 nM
same,GI50,SN12C,39800 nM
same,GI50,M14,25100 nM
COc1ccc(C(SC[C@H](N)CO)(c2ccccc2)c2ccccc2)cc1,inhibition,[2],inactive
same,GI50,CAKI-1,450 nM
same,GI50,HOP-62,510 nM
same,GI50,MOLT-4,280 nM
same,GI50,UACC-257,540 nM
same,GI50,OVCAR-4,1620 nM
same,GI50,SF-295,280 nM
same,GI50,786-0,440 nM
same,inhibition,HeLa [3],Active
same,GI50,LOX IMVI,490 nM
same,GI50,Malme-3M,360 nM
same,GI50,SK-MEL-2,240 nM
same,GI50,NCI-H522,220 nM
same,GI50,COLO 205,80 nM
same,GI50,TK-10,460 nM
same,GI50,SNB-19,250 nM
same,inhibition,[4],inactive
same,inhibition,[5],inactive
same,GI50,ACHN,490 nM
same,GI50,OVCAR-3,200 nM
same,GI50,NCI-H226,2750 nM
same,GI50,EKVX,510 nM
same,EC50,[6],28000 nM
same,Activity,HeLa [7],inactive
same,Activity,HeLa [8],Dose-dependent effect
same,fold change (FC),HeLa [9],1.63
same,GI50,UACC-62,250 nM
same,GI50,UO-31,1100 nM
same,GI50,CCRF-CEM,100 nM
same,GI50,SR,10 nM
same,GI50,SK-MEL-28,620 nM
same,GI50,SF-539,260 nM
same,GI50,HCT-15,210 nM
same,inhibition,[10],inactive
same,GI50,SF-268,110 nM
same,GI50,SK-OV-3,80 nM
same,GI50,SK-MEL-5,60 nM
same,GI50,HL-60(TB),190 nM
same,GI50,[1],30 nM
same,GI50,K562,60 nM
same,GI50,U-251,190 nM
same,GI50,NCI-H322M,110 nM
same,GI50,OVCAR-5,390 nM
same,GI50,HT-29,340 nM
same,GI50,KM12,220 nM
same,GI50,SW-620,70 nM
same,GI50,A549,330 nM
same,GI50,HCC 2998,50 nM
same,GI50,OVCAR-8,420 nM
same,GI50,SN12C,320 nM
same,GI50,M14,20 nM
